Results from different studies.
Each line is one published result; the experiments were not run side by side.
Target: Tyrosine-protein kinase CSK (CSK, Homo sapiens, UniProt P41240)

SMILES | read-out | action | technique | concentration | notes | endpoint | result
Cc1ccc(NC(=O)c2ccnc(C(F)(F)F)c2)cc1-c1cc(OCCO)nc(N2CCOCC2)c1 | binding | – | competition with immobilised ligand | 1 µM | – | remaining binding | 95%
CCCCC(=O)Nc1ccc(-c2ccc3ncn(CCC)c(=O)c3c2)cn1 | binding | – | competition with immobilised ligand | 0.5 µM | – | remaining binding | 94%
C1=C/COCc2cc(ccc2OCCN2CCCC2)Nc2nccc(n2)-c2cccc(c2)COC/1 | cell-free assay | – | – | 0.1 µM | – | remaining signal | 88%
COc1ccc2oc(-c3ccc4nc(N)oc4c3)c/c(=N\c3ccccc3NC(=O)CCN)c2c1 | cell-free assay | – | – | 1 µM | – | remaining signal | 119%
C#Cc1cc(-c2cc(Nc3nc(N[C@@H](C)c4ccc(F)cn4)ncc3Cl)n[nH]2)ccc1C=O | enzyme activity | inhibitor | – | 0.2 µM | – | inhibition | 14%
CO[C@@H]1[C@H](N(C)C(=O)c2ccccc2)C[C@H]2O[C@]1(C)n1c3ccccc3c3c4c(c5c6ccccc6n2c5c31)C(=O)NC4 | enzyme activity | inhibitor | – | 1 µM | – | inhibition | 0%
CN1CCN(C(=O)c2ccc(NC(=O)Nc3ccc(N(C)c4ccnc(Nc5ccc(CS(C)(=O)=O)cc5)n4)cc3)cc2)CC1 | binding | – | competition with immobilised ligand | 1 µM | – | remaining binding | 62%
CC#CC(=O)N1CCC[C@H]1c1nc(-c2ccc(C(=O)Nc3ccccn3)cc2)c2c(N)nccn12 | enzyme activity | inhibitor | – | 1 µM | – | inhibition | 32%
Cc1cc(O)c(-c2ccc([C@@H](C)CN(C)C)cc2)c2c1[nH]c(=O)c1sccc12 | enzyme activity | inhibitor | – | 0.1 µM | lysate | inhibition | 2.59%
